Results published in ChEMBL document CHEMBL1629486, “Antimicrobial, antitumor and 5α-reductase inhibitor activities of some hydrazonoyl substituted pyrimidinones” (Eur J Med Chem, 2010).

Columns and labels:
786-0 = experiment: Growth inhibition of human 786-0 cells assessed as cell growth at 1 M after 48 hrs by sulforhodamine B assay; format: functional; design: scale not given: the % may be the effect or the level left
Procedure, shortened: (§1)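 NCI 60-cell screen at a single high dose. Cells are grown in RPMI 1640 with 5% FBS and 2 mM L-glutamine, then plated at 5000–40,000 cells/well and held 24 h at 37 °C in 5% CO2 at 100% humidity. Drug is then added and plates are incubated another 48 h, with SRB staining as read-out. Results are given as growth percent (100 = no inhibition, 0 = no net growth, negative = lethality).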

SF-539 = experiment: Growth inhibition of human SF539 cells assessed as cell growth at 1 M after 48 hrs by sulforhodamine B assay; format: functional; design: scale not given: the % may be the effect or the level left
Procedure, shortened: (§2)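 NCI 60-cell panel screen, single dose (1.0 M as printed). Cells grown in RPMI 1640 with 5% fetal bovine serum and 2 mM L-glutamine, seeded at 5000–40,000 cells/well, preincubated 24 h at 37 °C in 5% CO2 at 100% humidity, then exposed to compound for 48 h. Sulforhodamine B staining read-out. Result given as growth percent: 100 = no inhibition, 0 = no net growth, negative = lethality.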

Staphylococcus aureus = experiment: Antimicrobial activity against Staphylococcus aureus at 1 to 5 ug/ml by agar well diffusion method; format: functional
Procedure, shortened: (§3)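 Agar well diffusion against bacteria and fungi. Inhibition zone is scored beyond the control: ++ 0.6–1.0 cm, + 0.1–0.5 cm, 0 no inhibition.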

MDA-MB-231 = experiment: Growth inhibition of human MDA-MB-231 cells assessed as cell growth at 1 M after 48 hrs by sulforhodamine B assay; format: functional; design: scale not given: the % may be the effect or the level left; procedure, shortened: as §1
NCI/ADR-RES = experiment: Growth inhibition of human NCI/ADR-RES cells assessed as cell growth at 1 M after 48 hrs by sulforhodamine B assay; format: functional; design: scale not given: the % may be the effect or the level left; procedure, shortened: as §1
Malme-3M = experiment: Growth inhibition of human MALME-3M cells assessed as cell growth at 1 M after 48 hrs by sulforhodamine B assay; format: functional; design: scale not given: the % may be the effect or the level left; procedure, shortened: as §1
NCI-H460 = experiment: Growth inhibition of human NCI-H460 cells assessed as cell growth at 1 M after 48 hrs by sulforhodamine B assay; format: functional; design: scale not given: the % may be the effect or the level left; procedure, shortened: as §1
SK-MEL-2 = experiment: Growth inhibition of human SK-MEL-2 cells assessed as cell growth at 1 M after 48 hrs by sulforhodamine B assay; format: functional; design: scale not given: the % may be the effect or the level left; procedure, shortened: as §2
TK-10 = experiment: Growth inhibition of human TK10 cells assessed as cell growth at 1 M after 48 hrs by sulforhodamine B assay; format: functional; design: scale not given: the % may be the effect or the level left; procedure, shortened: as §2
Pseudomonas aeruginosa = experiment: Antimicrobial activity against Pseudomonas aeruginosa at 1 to 5 ug/ml by agar well diffusion method; format: functional; procedure, shortened: as §3
IGROV-1 = experiment: Growth inhibition of human IGROV1 cells assessed as cell growth at 1 M after 48 hrs by sulforhodamine B assay; format: functional; design: scale not given: the % may be the effect or the level left; procedure, shortened: as §1
SNB-75 = experiment: Growth inhibition of human SNB75 cells assessed as cell growth at 1 M after 48 hrs by sulforhodamine B assay; format: functional; design: scale not given: the % may be the effect or the level left; procedure, shortened: as §2
NCI-H226 = experiment: Growth inhibition of human NCI-H226 cells assessed as cell growth at 1 M after 48 hrs by sulforhodamine B assay; format: functional; design: scale not given: the % may be the effect or the level left; procedure, shortened: as §1
HCC 2998 = experiment: Growth inhibition of human HCC2998 cells assessed as cell growth at 1 M after 48 hrs by sulforhodamine B assay; format: functional; design: scale not given: the % may be the effect or the level left; procedure, shortened: as §1
SK-MEL-5 = experiment: Growth inhibition of human SK-MEL-5 cells assessed as cell growth at 1 M after 48 hrs by sulforhodamine B assay; format: functional; design: scale not given: the % may be the effect or the level left; procedure, shortened: as §2
Rattus norvegicus [1] = experiment: Effect on circulating testosterone and dihydrotestosterone level in sc dosed Sprague-Dawley rat by radioimmunoassay relative to anastrozole; format: functional
Procedure, shortened: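 Serum testosterone and DHT were measured by RIA in ether extracts of serum (0.5 mL serum, 2 mL diethyl ether, 60 s shaking), without chromatography, in rats dosed at several levels. Relative potency is the ED50 of anastrozole divided by the ED50 of the test agent, where ED50 is the dose giving 50% of the pharmacological response.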

OVCAR-8 = experiment: Growth inhibition of human OVCAR8 cells assessed as cell growth at 1 M after 48 hrs by sulforhodamine B assay; format: functional; design: scale not given: the % may be the effect or the level left; procedure, shortened: as §1
CAKI-1 = experiment: Growth inhibition of human Caki1 cells assessed as cell growth at 1 M after 48 hrs by sulforhodamine B assay; format: functional; design: scale not given: the % may be the effect or the level left; procedure, shortened: as §1
Rattus norvegicus [2] = species on record: Rattus norvegicus; experiment: Acute toxicity in albino rat; format: organism-based; settings: in vivo
Procedure, shortened: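 Male albino rats received injections of increasing doses. LD50 and LD90, the doses killing 50% and 90% of the animals, were calculated by the Austen and Brocklehurst method.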

CCRF-CEM = experiment: Growth inhibition of human CCRF-CEM cells assessed as cell growth at 1 M after 48 hrs by sulforhodamine B assay; format: functional; design: scale not given: the % may be the effect or the level left; procedure, shortened: as §1
[3] = test system: Syncephalastrum racemosum; experiment: Antimicrobial activity against Syncephalastrum racemosum at 1 to 5 ug/ml by agar well diffusion method; format: functional; procedure, shortened: as §3
UO-31 = experiment: Growth inhibition of human UO31 cells assessed as cell growth at 1 M after 48 hrs by sulforhodamine B assay; format: functional; design: scale not given: the % may be the effect or the level left; procedure, shortened: as §2
MOLT-4 = experiment: Growth inhibition of human MOLT4 cells assessed as cell growth at 1 M after 48 hrs by sulforhodamine B assay; format: functional; design: scale not given: the % may be the effect or the level left; procedure, shortened: as §1
Escherichia coli = experiment: Antimicrobial activity against Escherichia coli at 1 to 5 ug/ml by agar well diffusion method; format: functional; procedure, shortened: as §3
BT-549 = experiment: Growth inhibition of human BT549 cells assessed as cell growth at 1 M after 48 hrs by sulforhodamine B assay; format: functional; design: scale not given: the % may be the effect or the level left; procedure, shortened: as §1
Aspergillus fumigatus = experiment: Antimicrobial activity against Aspergillus fumigatus at 1 to 5 ug/ml by agar well diffusion method; format: functional; procedure, shortened: as §3
DU-145 = experiment: Growth inhibition of human DU145 cells assessed as cell growth at 1 M after 48 hrs by sulforhodamine B assay; format: functional; design: scale not given: the % may be the effect or the level left; procedure, shortened: as §1
SN12C = experiment: Growth inhibition of human SN12C cells assessed as cell growth at 1 M after 48 hrs by sulforhodamine B assay; format: functional; design: scale not given: the % may be the effect or the level left; procedure, shortened: as §2
LOX IMVI = experiment: Growth inhibition of human LOXIMVI cells assessed as cell growth at 1 M after 48 hrs by sulforhodamine B assay; format: functional; design: scale not given: the % may be the effect or the level left; procedure, shortened: as §1
MDA-MB-435 = experiment: Growth inhibition of human MDA-MB-435 cells assessed as cell growth at 1 M after 48 hrs by sulforhodamine B assay; format: functional; design: scale not given: the % may be the effect or the level left; procedure, shortened: as §1
UACC-257 = experiment: Growth inhibition of human UACC257 cells assessed as cell growth at 1 M after 48 hrs by sulforhodamine B assay; format: functional; design: scale not given: the % may be the effect or the level left; procedure, shortened: as §2
MDA-MB-468 = experiment: Growth inhibition of human MDA-MB-468 cells assessed as cell growth at 1 M after 48 hrs by sulforhodamine B assay; format: functional; design: scale not given: the % may be the effect or the level left; procedure, shortened: as §1
NCI-H522 = experiment: Growth inhibition of human NCI-H522 cells assessed as cell growth at 1 M after 48 hrs by sulforhodamine B assay; format: functional; design: scale not given: the % may be the effect or the level left; procedure, shortened: as §1
SR = experiment: Growth inhibition of human SR cells assessed as cell growth at 1 M after 48 hrs by sulforhodamine B assay; format: functional; design: scale not given: the % may be the effect or the level left; procedure, shortened: as §2

Row | Compound | Activity (786-0) [%] | Activity (SF-539) [%] | diameter of the inhibition zone (DIZ) (Staphylococcus aureus) [cm] | Activity (MDA-MB-231) [%] | Activity (NCI/ADR-RES) [%] | Activity (Malme-3M) [%] | Activity (NCI-H460) [%] | Activity (SK-MEL-2) [%] | Activity (TK-10) [%] | diameter of the inhibition zone (DIZ) (Pseudomonas aeruginosa) [cm] | Activity (IGROV-1) [%] | Activity (SNB-75) [%] | Activity (NCI-H226) [%] | Activity (HCC 2998) [%] | Activity (SK-MEL-5) [%] | Ratio ED50 (Rattus norvegicus [1]) | Activity (OVCAR-8) [%] | Activity (CAKI-1) [%] | LD50 (Rattus norvegicus [2]) [mg/kg] | LD90 (Rattus norvegicus [2]) [mg/kg] | other results
1 | Cc1cc(=O)[nH]c(/C(=N/Nc2ccccc2)C(=O)c2ccc(Cl)cc2)n1 | 82.24 | 92.33 | 0 | 101.67 | 105.88 | 113.86 | 108.76 | 102.42 | 65.49 | 0 | 17.65 | 128.46 | 108.67 | 109.1 | 92.44 | 5.166 | 92.85 | 103.86 | 2.11122 | 3.24592 | Activity (CCRF-CEM): 66.03%; diameter of the inhibition zone (DIZ) [3]: 0 cm; Activity (UO-31): 116.06%; Activity (MOLT-4): 39.84%; diameter of the inhibition zone (DIZ) (Escherichia coli): 0.6 cm; Activity (BT-549): 97.44%; diameter of the inhibition zone (DIZ) (Aspergillus fumigatus): 0 cm; Activity (DU-145): 104.88%; Activity (SN12C): 93.24%; Activity (LOX IMVI): 98.95%; Activity (MDA-MB-435): 107.78%
2 | CC(=O)c1ccc(N/N=C(\C(=O)c2ccc(Cl)cc2)c2nc(C)cc(=O)[nH]2)cc1 | 103.17 | 90.87 | 0 | 85.96 | 93.99 | 110.47 | 103.13 | 99.06 | 120.15 | 0 | 94.2 | 91.94 | 111 | 111.21 | 88.4 | 1.562 | 92.95 | 95 | 1.87034 | 2.25087 | Activity (UACC-257): 99.94%; Activity (MDA-MB-468): 94.65%; Activity (NCI-H522): 84.76%; diameter of the inhibition zone (DIZ) [3]: 0 cm; Activity (UO-31): 75.87%; Activity (SR): 62.16%; Activity (MOLT-4): 84.16%; diameter of the inhibition zone (DIZ) (Escherichia coli): 0 cm; Activity (BT-549): 99.42%; diameter of the inhibition zone (DIZ) (Aspergillus fumigatus): 0 cm; Activity (DU-145): 95.47%; Activity (SN12C): 95.54%; Activity (LOX IMVI): 90.57%; Activity (MDA-MB-435): 95.8%
3 | Cc1ccc(N/N=C(\C(=O)c2ccc(Cl)cc2)c2nc(C)cc(=O)[nH]2)cc1 | 82.91 | 85.29 | 0 | 95.9 | 102.57 | 126.09 | 105.3 | 95.33 | 136.08 | 0 | 7.59 | 115.66 | 107.41 | 115.84 | 82.48 | 6.301 | 100.7 | 112.71 | 2.663 | 4.35687 | Activity (UACC-257): 104.52%; Activity (CCRF-CEM): -15.08%; diameter of the inhibition zone (DIZ) [3]: 0 cm; Activity (SR): 84.35%; Activity (MOLT-4): 98.62%; diameter of the inhibition zone (DIZ) (Escherichia coli): 0.6 cm; Activity (BT-549): 117.79%; diameter of the inhibition zone (DIZ) (Aspergillus fumigatus): 0 cm; Activity (DU-145): 102.09%; Activity (SN12C): 99.97%; Activity (LOX IMVI): 92.62%; Activity (MDA-MB-435): 123.17%
